Calls of active or inactive are those of the source.
What was measured:
Jurkat [1] = experiment: Cell cycle arrest in human Jurkat cells assessed as decrease in accumulation at G0/G1 phase at 30 nM after 24 hrs by propidium iodide staining-based flow cytometric analysis; format: functional
Jurkat/A4 [2] = experiment: Induction of apoptosis in human Jurkat/A4 cells assessed as condensed and fragmented nuclei at 300 nM after 48 hrs by May-Grunwald-Giemsa staining-based microscopic analysis; format: functional, cell-based
In short: (§1)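 Jurkat or Jurkat/A4 suspension cultures in RPMI-1640 with 10% FCS at 37 °C, 5% CO2 were treated for 48 h alongside untreated controls. Cells were cytospun, stained May–Grünwald–Giemsa and examined by light microscopy with a 100× objective for nuclear and mitotic abnormalities.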

[3] = Cytotoxicity against human Jurkat/A4 cells assessed as cell death at 1 uM after 48 hrs by trypan blue exclusion assay relative to control; format: functional
In short: (§2)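 Compound added to exponentially growing Jurkat or Jurkat/A4 cells in RPMI-1640 with 10% FCS at 37 °C. Viable cells counted directly by trypan blue exclusion after 48 h. EC50 taken by linear interpolation of survival data. Mean±SD from three independent experiments.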

[4] = Induction of apoptosis in human Jurkat/A4 cells assessed as PARP-1 cleavage at 300 nM after 48 hrs by FITC-conjugated flow cytometric analysis (reference value: 0.9%); format: functional
Jurkat [5] = experiment: Induction of apoptosis in human Jurkat cells assessed as active caspase 3 expression at 30 nM after 48 hrs by FITC-conjugated flow cytometric analysis (reference value: 3.3%); format: functional
Jurkat/A4 [6] = experiment: Induction of apoptosis in human Jurkat/A4 cells assessed as reduction of XIAP expression at 300 nM after 24 hrs Western blotting analysis; format: functional, cell-based
In short: (§3)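 Cells in RPMI-1640 with 10% FCS at 37 °C, 5% CO2, were treated for 24 or 48 h, then washed in cold PBS. They were lysed 30 min at 4 °C in 20 mM Tris-HCl pH 7.4, 1% Triton X-100, 150 mM NaCl and protease inhibitors. Equal protein was run on 12% SDS-PAGE and blotted to PVDF, with 5% milk block. Primary MoAb 2 h RT, HRP anti-mouse 60 min, ECL; β-actin loading control.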

Paracentrotus lividus [7] = experiment: Antimitotic activity against sea urchin embryo model assessed as cleavage arrest of fertilized egg compound treated at 8 to 20 mins post-fertilization and 45 to 55 mins prior to first mitotic cycle completion measured 2.5 to 5.5 hrs post-fertilization; format: functional
In short: (§4)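 Fertilized eggs are exposed 8–20 min after fertilization to 2-fold decreasing concentrations. Stocks are 10 mM in DMSO, then diluted 10-fold in 95% EtOH; final DMSO is at most 0.05% and EtOH at most 1%. Embryos are kept as a monolayer, up to 2000 embryos/mL, in filtered seawater at room temperature. The value is the threshold concentration giving cleavage alteration, embryo death before hatching or full mitotic arrest. Duplicates were run.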

Jurkat [8] = experiment: Induction of apoptosis in human Jurkat cells assessed as condensed and fragmented nuclei at 15 nM after 48 hrs by May-Grunwald-Giemsa staining-based microscopic analysis; format: functional, cell-based; in short: as §1
Jurkat [9] = experiment: Induction of apoptosis in human Jurkat cells assessed as caspase 9 activation at 30 nM after 48 hrs by Western blotting analysis; format: functional, cell-based; in short: as §3
Jurkat [10] = experiment: Induction of apoptosis in human Jurkat cells assessed as active caspase 3 expression at 30 nM after 24 hrs by FITC-conjugated flow cytometric analysis (reference value: 3.3%); format: functional
[11] = Induction of apoptosis in human Jurkat/A4 cells assessed as active caspase 3 expression at 300 nM after 48 hrs by FITC-conjugated flow cytometric analysis (reference value: 1.1%); format: functional
[12] = Induction of apoptosis in human Jurkat/A4 cells assessed as active caspase 3 expression at 300 nM after 24 hrs by FITC-conjugated flow cytometric analysis (reference value: 1.1%); format: functional
Jurkat [13] = experiment: Cell cycle arrest in human Jurkat cells assessed as increase in accumulation at G2/M phase at 30 nM after 24 hrs by propidium iodide staining-based flow cytometric analysis; format: functional
[14] = Cytotoxicity against human MES-SA/Dx5 cells after 72 hrs by MTS assay; format: functional, cell-based; settings: MES-SA/Dx5, 72 h
Jurkat [15] = experiment: Induction of apoptosis in human Jurkat cells assessed as Bcl-2 expression at 30 nM after 24 to 48 hrs Western blotting analysis; format: functional, cell-based; in short: as §3
[16] = Cell cycle arrest in human Jurkat/A4 cells assessed as decrease in accumulation at G0/G1 phase at 300 nM after 24 hrs by propidium iodide staining-based flow cytometric analysis; format: functional
Jurkat [17] = experiment: Induction of apoptosis in human Jurkat cells assessed as caspase 2 activation at 30 nM after 24 to 48 hrs by Western blotting analysis; format: functional, cell-based; in short: as §3
Jurkat [18] = experiment: Induction of apoptosis in human Jurkat cells assessed as PARP-1 cleavage at 30 nM after 48 hrs by FITC-conjugated flow cytometric analysis (reference value: 3.5%); format: functional
Jurkat [19] = experiment: Induction of apoptosis in human Jurkat cells assessed as reduction of XIAP expression at 30 nM after 24 hrs Western blotting analysis; format: functional, cell-based; in short: as §3
Jurkat [20] = experiment: Induction of apoptosis in human Jurkat cells assessed as micronuclei formation at 15 nM after 48 hrs by May-Grunwald-Giemsa staining-based microscopic analysis; format: functional, cell-based; in short: as §1
Paracentrotus lividus [21] = experiment: Antimitotic activity against sea urchin embryo model assessed as cleavage alteration of fertilized egg compound treated at 8 to 20 mins post-fertilization and 45 to 55 mins prior to first mitotic cycle completion measured 2.5 to 5.5 hrs post-fertilization; format: functional; in short: as §4
[22] = Cytotoxicity against human MES-SA cells after 72 hrs by MTS assay; format: functional, cell-based
Jurkat [23] = experiment: Cell cycle arrest in human Jurkat cells assessed as accumulation at sub-G1 phase at 30 nM after 48 hrs by propidium iodide staining-based flow cytometric analysis (reference value: 12.2%); format: functional
Jurkat/A4 [24] = experiment: Cytotoxicity against human Jurkat/A4 cells assessed as cell death treated for 2 hrs followed by cultivation in drug-free medium for 7 days; format: functional, cell-based
In short: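 Jurkat/A4 cells in RPMI-1640 with 10% fetal calf serum are exposed for two hours, then cultured seven days in drug-free medium and scored for delayed cell death.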

Jurkat [25] = experiment: Induction of apoptosis in human Jurkat cells assessed as small cell fragments with unequally segregated chromosomes enclosed by cell membrane at 15 nM after 48 hrs by May-Grunwald-Giemsa staining-based microscopic analysis; format: functional; in short: as §1
Jurkat/A4 [26] = experiment: Induction of apoptosis in human Jurkat/A4 cells assessed as micronuclei formation at 300 nM after 48 hrs by May-Grunwald-Giemsa staining-based microscopic analysis; format: functional, cell-based; in short: as §1
Jurkat/A4 [27] = experiment: Induction of apoptosis in human Jurkat/A4 cells assessed as Bcl-2 expression at 300 nM after 24 to 48 hrs Western blotting analysis; format: functional, cell-based; in short: as §3
HL-60 = experiment: Cytotoxicity against human HL60 cells after 72 hrs by MTS assay; format: functional, cell-based; settings: HL-60, 72 h
[28] = Cytotoxicity against multidrug-resistant human HL60/TX1000 cells after 72 hrs by MTS assay; format: functional, cell-based; settings: HL60/TX1000, 72 h
Paracentrotus lividus [29] = experiment: Antimitotic activity against sea urchin embryo free-swimming blastula model assessed as embryo spinning compound treated at 8 to 10 hrs post-fertilization measured after 0.25 to 20 hrs; format: functional, Blastula stage
[30] = Cell cycle arrest in human Jurkat/A4 cells assessed as increase in accumulation at G2/M phase at 300 nM after 24 hrs by propidium iodide staining-based flow cytometric analysis; format: functional
Jurkat/A4 [31] = experiment: Induction of apoptosis in human Jurkat/A4 cells assessed as caspase 9 activation at 300 nM after 24 to 48 hrs by Western blotting analysis; format: functional, cell-based; in short: as §3
Jurkat/A4 [32] = experiment: Induction of apoptosis in human Jurkat/A4 cells assessed as caspase 2 activation at 300 nM after 24 to 48 hrs by Western blotting analysis; format: functional, cell-based; in short: as §3
Jurkat [33] = experiment: Induction of apoptosis in human Jurkat cells assessed as active caspase 3 expression at 30 nM by FITC-conjugated flow cytometric analysis; format: functional, cell-based; settings: TDE = time-dependent effect
Jurkat [34] = experiment: Cytotoxicity against human Jurkat cells assessed as cell viability after 48 hrs by trypan blue exclusion assay; format: functional, cell-based; in short: as §2
Jurkat/A4 [35] = experiment: Induction of apoptosis in human Jurkat/A4 cells assessed as small cell fragments with unequally segregated chromosomes enclosed by cell membrane at 300 nM after 48 hrs by May-Grunwald-Giemsa staining-based microscopic analysis; format: functional; in short: as §1
[36] = Cell cycle arrest in human Jurkat/A4 cells assessed as accumulation at sub-G1 phase at 300 nM after 48 hrs by propidium iodide staining-based flow cytometric analysis (reference value: 17.1%); format: functional

Compound: COc1ccc(-c2cnnn2-c2cc(OC)c(OC)c(OC)c2)cc1
- Activity (Jurkat [1]): Active
- Activity (Jurkat/A4 [2]): Active
- Activity [3]: <20%
- Activity [4]: 2.5%
- Activity (Jurkat [5]): 32.1%
- Activity (Jurkat/A4 [6]): inactive
- EC (Paracentrotus lividus [7]): 0.2 µM
- Activity (Jurkat [8]): Active
- Activity (Jurkat [9]): Active
- Activity (Jurkat [10]): 19.6%
- Activity [11]: 1.6%
- Activity [12]: 1.8%
- Activity (Jurkat [13]): Active
- IC50 [14]: 20 nM
- Activity (Jurkat [15]): inactive
- Activity [16]: Active
- Activity (Jurkat [17]): Active
- Activity (Jurkat [18]): 61.4%
- Activity (Jurkat [19]): Active
- Activity (Jurkat [20]): Active
- EC (Paracentrotus lividus [21]): 0.02 µM
- IC50 [22]: 20 nM
- Activity (Jurkat [23]): 43.4%
- Activity (Jurkat/A4 [24]): Active
- Activity (Jurkat [25]): Active
- Activity (Jurkat/A4 [26]): Active
- Activity (Jurkat/A4 [27]): inactive
- IC50 (HL-60): 20 nM
- IC50 [28]: 20 nM
- EC (Paracentrotus lividus [29]): 1 µM
- Activity [30]: Active
- Activity (Jurkat/A4 [31]): inactive
- Activity (Jurkat/A4 [32]): inactive
- Activity (Jurkat [33]): tde
- EC50 (Jurkat [34]): 30 nM
- Activity (Jurkat/A4 [35]): Active
- Activity [36]: 26.2%
